Assay results published in ChEMBL document CHEMBL1817562, “Docking and SAR studies of D- and L-isofagomine isomers as human β-glucocerebrosidase inhibitors” (Bioorg Med Chem, 2011).

What was measured:
Rattus norvegicus [1] = species: Rattus norvegicus; assay: Inhibition of rat intestinal cellobiase assessed as production of p-nitrophenol at 1000 uM by spectrophotometry
[2] = target: T1, Beta-galactosidase (Bos taurus) (UniProt Q58D55); assay: Inhibition of bovine liver beta-galactosidase assessed as production of p-nitrophenol at 1000 uM by spectrophotometry
T1 sequence (whole entry): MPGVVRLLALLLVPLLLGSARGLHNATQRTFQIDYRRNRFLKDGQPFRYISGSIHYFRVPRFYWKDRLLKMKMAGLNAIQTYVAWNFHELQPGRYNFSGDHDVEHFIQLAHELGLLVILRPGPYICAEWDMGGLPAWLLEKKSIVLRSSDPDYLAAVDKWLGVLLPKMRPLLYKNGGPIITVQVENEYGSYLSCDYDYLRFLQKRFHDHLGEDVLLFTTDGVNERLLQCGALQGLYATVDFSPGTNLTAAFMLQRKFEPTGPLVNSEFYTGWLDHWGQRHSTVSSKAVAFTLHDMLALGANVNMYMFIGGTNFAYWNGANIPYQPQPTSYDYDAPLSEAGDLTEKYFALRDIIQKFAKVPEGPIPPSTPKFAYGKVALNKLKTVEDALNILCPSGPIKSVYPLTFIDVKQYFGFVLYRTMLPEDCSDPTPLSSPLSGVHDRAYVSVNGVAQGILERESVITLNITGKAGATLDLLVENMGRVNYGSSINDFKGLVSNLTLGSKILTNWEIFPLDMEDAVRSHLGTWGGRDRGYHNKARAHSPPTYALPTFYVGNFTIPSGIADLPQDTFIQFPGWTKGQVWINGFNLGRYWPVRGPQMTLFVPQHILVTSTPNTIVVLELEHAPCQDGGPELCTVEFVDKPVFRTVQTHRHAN
In short: (§1)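 p-Nitrophenyl glycoside matched to each enzyme, 2 mM, with enzyme at that enzyme's optimum pH: Penicillium decumbens α-L-rhamnosidase pH 4.0, bovine liver β-galactosidase pH 6.8, coffee bean α-galactosidase pH 6.5, jack bean α-mannosidase pH 4.5, snail β-mannosidase pH 4.5. Stopped with 400 mM Na2CO3; released p-nitrophenol read at 400 nm.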

Canavalia ensiformis = assay: Inhibition of jack beans alpha-mannosidase assessed as production of p-nitrophenol at 1000 uM by spectrophotometry; in short: as §1
Helix pomatia = assay: Inhibition of snail beta-mannosidase assessed as production of p-nitrophenol at 1000 uM by spectrophotometry; in short: as §1
Penicillium decumbens = assay: Inhibition of Penicillium decumbens alpha-L-rhamnosidase assessed as production of p-nitrophenol at 1000 uM by spectrophotometry; in short: as §1
[3] = Inhibition of coffee beans alpha-galactosidase assessed as production of p-nitrophenol by spectrophotometry; parameters: species or system Coffea
In short: (§2)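 Commercial enzymes were assayed at their own optimum pH: bovine epididymis α-L-fucosidase pH 5.5, bovine liver β-galactosidase pH 6.8, coffee bean α-galactosidase pH 6.5. Reactions contained 2 mM of the matching p-nitrophenyl glycoside plus enzyme. They were stopped with 400 mM Na2CO3, and released p-nitrophenol was read at 400 nm.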

Oryza sativa = conditions: 1000 uM
Rattus norvegicus [4] = species: Rattus norvegicus; conditions: 1000 uM
[5] = target: Sucrase-isomaltase, intestinal (Rattus norvegicus) (UniProt P23739); conditions: 1000 uM
Sucrase-isomaltase, intestinal (Rattus norvegicus), sequence (P23739 1-1013 limits assumed): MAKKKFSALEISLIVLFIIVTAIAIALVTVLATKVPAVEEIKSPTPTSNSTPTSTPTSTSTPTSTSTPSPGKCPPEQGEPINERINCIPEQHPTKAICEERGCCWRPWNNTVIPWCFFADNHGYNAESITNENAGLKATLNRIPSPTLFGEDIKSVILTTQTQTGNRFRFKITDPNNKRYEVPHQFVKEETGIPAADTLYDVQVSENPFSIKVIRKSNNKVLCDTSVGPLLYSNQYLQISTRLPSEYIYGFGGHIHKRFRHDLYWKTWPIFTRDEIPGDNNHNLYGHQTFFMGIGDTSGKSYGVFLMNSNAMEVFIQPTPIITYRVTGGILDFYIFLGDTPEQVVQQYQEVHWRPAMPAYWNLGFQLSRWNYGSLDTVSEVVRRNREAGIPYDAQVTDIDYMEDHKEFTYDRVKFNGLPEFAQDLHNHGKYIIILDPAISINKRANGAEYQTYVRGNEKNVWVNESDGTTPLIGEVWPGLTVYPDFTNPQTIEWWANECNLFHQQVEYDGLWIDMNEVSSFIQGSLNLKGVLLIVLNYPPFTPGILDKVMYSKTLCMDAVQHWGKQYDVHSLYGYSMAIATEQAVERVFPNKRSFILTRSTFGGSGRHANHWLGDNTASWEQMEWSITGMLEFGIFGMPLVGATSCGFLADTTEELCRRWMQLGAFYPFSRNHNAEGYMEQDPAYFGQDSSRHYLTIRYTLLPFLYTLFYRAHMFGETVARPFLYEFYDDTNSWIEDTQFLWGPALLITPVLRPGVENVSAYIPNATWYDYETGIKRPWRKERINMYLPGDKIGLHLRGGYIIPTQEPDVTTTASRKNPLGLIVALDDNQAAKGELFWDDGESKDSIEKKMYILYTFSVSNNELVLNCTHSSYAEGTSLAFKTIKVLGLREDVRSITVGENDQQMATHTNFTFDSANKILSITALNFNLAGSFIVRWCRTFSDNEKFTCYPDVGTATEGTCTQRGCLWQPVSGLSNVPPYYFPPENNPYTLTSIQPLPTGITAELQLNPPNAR
Sucrase-isomaltase, intestinal (Rattus norvegicus), sequence (P23739 1014-1841 limits assumed): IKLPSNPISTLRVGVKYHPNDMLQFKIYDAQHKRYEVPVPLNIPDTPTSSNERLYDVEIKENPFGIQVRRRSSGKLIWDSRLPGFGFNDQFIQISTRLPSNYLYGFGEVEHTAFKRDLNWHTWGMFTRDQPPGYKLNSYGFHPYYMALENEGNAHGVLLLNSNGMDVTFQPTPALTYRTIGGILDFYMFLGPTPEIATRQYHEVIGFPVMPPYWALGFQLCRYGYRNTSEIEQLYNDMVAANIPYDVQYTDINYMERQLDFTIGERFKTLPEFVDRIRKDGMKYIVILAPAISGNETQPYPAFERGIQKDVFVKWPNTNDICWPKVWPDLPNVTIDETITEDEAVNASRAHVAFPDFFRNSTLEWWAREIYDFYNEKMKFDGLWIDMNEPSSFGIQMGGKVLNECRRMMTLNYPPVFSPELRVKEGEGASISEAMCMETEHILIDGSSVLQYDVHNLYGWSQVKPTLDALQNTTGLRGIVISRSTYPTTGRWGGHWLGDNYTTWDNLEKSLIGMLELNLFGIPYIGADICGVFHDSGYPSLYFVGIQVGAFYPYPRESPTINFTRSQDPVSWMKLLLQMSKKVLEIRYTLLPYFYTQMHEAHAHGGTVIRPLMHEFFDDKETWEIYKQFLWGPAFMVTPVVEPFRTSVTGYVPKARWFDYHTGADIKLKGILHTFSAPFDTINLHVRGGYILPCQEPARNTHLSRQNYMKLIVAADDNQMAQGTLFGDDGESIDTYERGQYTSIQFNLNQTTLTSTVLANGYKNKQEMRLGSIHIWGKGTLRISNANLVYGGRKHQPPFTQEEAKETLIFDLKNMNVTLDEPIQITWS

[6] = target: Sucrase-isomaltase, intestinal (Rattus norvegicus) (UniProt P23739); conditions: 1000 uM; remark: listed apart in the source
Prunus dulcis = conditions: 1000 uM
[7] = target: T2, Lysosomal acid glucosylceramidase (Homo sapiens) (UniProt P04062); conditions: 1000 uM
T2 sequence (whole entry): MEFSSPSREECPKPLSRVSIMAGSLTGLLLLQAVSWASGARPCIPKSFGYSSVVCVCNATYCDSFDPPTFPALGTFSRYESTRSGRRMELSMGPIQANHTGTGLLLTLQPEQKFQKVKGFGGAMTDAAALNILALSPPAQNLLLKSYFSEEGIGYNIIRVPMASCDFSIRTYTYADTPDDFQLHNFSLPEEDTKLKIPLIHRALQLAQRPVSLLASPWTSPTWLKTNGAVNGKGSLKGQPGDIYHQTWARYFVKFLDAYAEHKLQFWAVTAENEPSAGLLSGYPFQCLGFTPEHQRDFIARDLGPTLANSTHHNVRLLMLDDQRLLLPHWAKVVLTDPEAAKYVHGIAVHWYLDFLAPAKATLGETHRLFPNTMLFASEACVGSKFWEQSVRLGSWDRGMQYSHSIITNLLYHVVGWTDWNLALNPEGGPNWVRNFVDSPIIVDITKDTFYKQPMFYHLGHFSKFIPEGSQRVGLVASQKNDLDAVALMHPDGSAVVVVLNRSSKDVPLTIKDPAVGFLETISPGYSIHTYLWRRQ

[8] = target: T3, Tissue alpha-L-fucosidase (Bos taurus) (UniProt Q2KIM0); conditions: 1000 uM
T3 sequence (whole entry): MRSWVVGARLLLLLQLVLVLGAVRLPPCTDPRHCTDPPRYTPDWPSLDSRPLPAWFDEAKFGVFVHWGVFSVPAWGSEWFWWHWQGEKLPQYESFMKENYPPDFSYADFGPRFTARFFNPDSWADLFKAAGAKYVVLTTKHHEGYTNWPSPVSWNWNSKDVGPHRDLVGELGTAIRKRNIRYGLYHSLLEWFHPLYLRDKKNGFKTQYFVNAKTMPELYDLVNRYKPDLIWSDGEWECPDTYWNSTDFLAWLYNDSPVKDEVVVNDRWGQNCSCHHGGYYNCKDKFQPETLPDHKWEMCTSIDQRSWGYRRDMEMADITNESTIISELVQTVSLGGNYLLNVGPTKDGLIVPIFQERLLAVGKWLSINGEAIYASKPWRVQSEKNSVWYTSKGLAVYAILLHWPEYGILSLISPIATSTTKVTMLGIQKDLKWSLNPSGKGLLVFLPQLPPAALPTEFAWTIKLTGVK

[9] = target: Lactase/phlorizin hydrolase (Rattus norvegicus) (UniProt Q02401); conditions: 1000 uM
Lactase/phlorizin hydrolase (Rattus norvegicus), sequence (Q02401 868-1928 limits assumed): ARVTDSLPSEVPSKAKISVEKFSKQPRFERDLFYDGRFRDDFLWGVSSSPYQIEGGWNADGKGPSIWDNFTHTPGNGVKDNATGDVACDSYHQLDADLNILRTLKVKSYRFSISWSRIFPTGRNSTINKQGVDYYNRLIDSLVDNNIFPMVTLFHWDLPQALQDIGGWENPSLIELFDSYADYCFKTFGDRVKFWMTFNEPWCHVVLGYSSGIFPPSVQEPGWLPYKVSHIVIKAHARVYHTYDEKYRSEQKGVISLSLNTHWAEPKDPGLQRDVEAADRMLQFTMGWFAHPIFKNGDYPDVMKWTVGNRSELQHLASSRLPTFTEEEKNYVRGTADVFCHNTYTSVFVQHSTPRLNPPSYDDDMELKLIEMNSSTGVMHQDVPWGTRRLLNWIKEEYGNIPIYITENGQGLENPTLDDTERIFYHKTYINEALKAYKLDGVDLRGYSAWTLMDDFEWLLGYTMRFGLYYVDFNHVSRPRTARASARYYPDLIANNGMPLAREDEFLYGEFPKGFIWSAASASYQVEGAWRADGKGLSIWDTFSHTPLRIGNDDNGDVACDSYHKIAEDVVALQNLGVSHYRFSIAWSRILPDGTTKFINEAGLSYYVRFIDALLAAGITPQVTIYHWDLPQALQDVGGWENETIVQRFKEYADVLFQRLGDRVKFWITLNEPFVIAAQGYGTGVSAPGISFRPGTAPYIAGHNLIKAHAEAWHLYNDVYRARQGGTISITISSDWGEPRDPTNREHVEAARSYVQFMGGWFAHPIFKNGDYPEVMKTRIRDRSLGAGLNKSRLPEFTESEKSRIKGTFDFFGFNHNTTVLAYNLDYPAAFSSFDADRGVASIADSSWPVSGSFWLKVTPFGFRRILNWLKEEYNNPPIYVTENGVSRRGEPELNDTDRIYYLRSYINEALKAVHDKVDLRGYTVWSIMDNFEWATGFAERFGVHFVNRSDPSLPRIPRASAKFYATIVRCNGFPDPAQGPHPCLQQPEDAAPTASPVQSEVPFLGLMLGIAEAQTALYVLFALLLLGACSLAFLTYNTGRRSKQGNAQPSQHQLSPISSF

[10] = target: T4, Glucosylceramidase (Bos taurus) (UniProt Q2KHZ8); assay: Inhibition of bovine liver beta-glucosidase assessed as production of p-nitrophenol using p-nitrophenyl glycoside as substrate at 1000 uM by spectrophotometry
T4 sequence (whole entry): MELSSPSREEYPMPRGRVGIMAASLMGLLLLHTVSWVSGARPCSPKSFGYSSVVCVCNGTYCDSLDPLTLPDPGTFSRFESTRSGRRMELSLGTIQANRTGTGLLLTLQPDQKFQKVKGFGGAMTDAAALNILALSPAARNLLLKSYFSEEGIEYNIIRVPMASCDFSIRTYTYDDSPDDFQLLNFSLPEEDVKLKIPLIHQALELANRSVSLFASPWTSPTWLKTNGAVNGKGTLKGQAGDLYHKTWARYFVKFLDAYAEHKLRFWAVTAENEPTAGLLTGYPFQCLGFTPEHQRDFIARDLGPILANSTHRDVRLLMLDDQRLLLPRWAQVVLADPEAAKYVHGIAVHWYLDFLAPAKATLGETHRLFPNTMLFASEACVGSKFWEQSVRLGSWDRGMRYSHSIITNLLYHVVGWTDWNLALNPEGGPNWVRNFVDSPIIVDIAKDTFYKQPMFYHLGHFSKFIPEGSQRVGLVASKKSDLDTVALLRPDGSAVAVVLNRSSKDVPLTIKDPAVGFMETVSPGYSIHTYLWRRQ

Coffea = assay: Inhibition of coffee beans alpha-galactosidase assessed as production of p-nitrophenol at 1000 uM by spectrophotometry; in short: as §1
[11] = target: Lactase/phlorizin hydrolase (Rattus norvegicus, UniProt Q02401); assay: Inhibition of rat intestinal lactase assessed as production of p-nitrophenol by spectrophotometry
Lactase/phlorizin hydrolase, sequence (Q02401 868-1928 limits assumed): as the sequence (Q02401 868-1928 limits assumed) above

[12] = Inhibition of rat intestinal maltase assessed as production of D-glucose using maltose as substrate after 10 to 30 mins by spectrophotometry
In short: (§3)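 Enzymes were rice α-glucosidase at pH 5.0 and rat small-intestine brush border membranes (Kessler method) at pH 5.8. Each reaction contained 25 mM maltose and enzyme and was incubated 10–30 min at 37 °C. Reactions were stopped by heating at 100 °C for 3 min, then centrifuged. Released D-glucose was measured with a glucose test reagent by absorbance at 505 nm.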

[13] = target: T5, Sucrase-isomaltase, intestinal (Rattus norvegicus, UniProt P23739); assay: Inhibition of rat intestinal isomaltase assessed as production of p-nitrophenol at by spectrophotometry
T5 sequence (P23739 1-1013 limits assumed): as the sequence (P23739 1-1013 limits assumed) above
T5 sequence (P23739 1014-1841 limits assumed): as the sequence (P23739 1014-1841 limits assumed) above

[14] = Inhibition of rat intestinal cellobiase assessed as production of p-nitrophenol by spectrophotometry
Beta-galactosidase = target: T6, Beta-galactosidase (Bos taurus, UniProt Q58D55); assay: Inhibition of bovine liver beta-galactosidase assessed as production of p-nitrophenol by spectrophotometry
T6 sequence (Q58D55 whole entry): T1 sequence (whole entry)

[15] = target: T5, Sucrase-isomaltase, intestinal; assay: Inhibition of rat intestinal sucrase assessed as release of D-glucose at by spectrophotometry
[16] = Inhibition of almond beta-glucosidase assessed as production of p-nitrophenol using p-nitrophenyl glycoside as substrate by spectrophotometry
[17] = Inhibition of rice alpha-glucosidase; parameters: species or system Oryza sativa; in short: as §3
[18] = Inhibition of rat intestinal maltase; in short: as §3
[19] = Inhibition of rice alpha-glucosidase assessed as production of D-glucose using maltose as substrate after 10 to 30 mins by spectrophotometry; parameters: species or system Oryza sativa; in short: as §3
[20] = target: T7, Tissue alpha-L-fucosidase (Bos taurus, UniProt Q2KIM0); assay: Inhibition of bovine epididymis alpha-L-fucosidase assessed as production of p-nitrophenol by spectrophotometry; in short: as §2
T7 sequence (Q2KIM0 whole entry): T3 sequence (whole entry)

Row | SMILES | inhibition (Canavalia ensiformis) | inhibition (Helix pomatia) | inhibition (Penicillium decumbens) | IC50 [3] | inhibition (Oryza sativa) | inhibition (Rattus norvegicus [4]) | inhibition [5] | inhibition [6] | inhibition (Prunus dulcis) | inhibition [7] | inhibition [8] | inhibition [10] | inhibition (Coffea) | IC50 [11] | IC50 [12] | IC50 [14] | IC50 [15] | IC50 [16] | IC50 [19] | other results
1 | OC[C@H]1NCC[C@@H](O)[C@H]1O | < 50% | < 50% | < 50% | 8 µM | < 50% | < 50% | < 50% | < 50% | < 50% | < 50% | < 50% | < 50% | – | – | – | – | – | – | – | inhibition (Rattus norvegicus [1]): < 50%; inhibition [2]: < 50%; inhibition [9]: < 50%
2 | OC[C@H]1CNC[C@@H](O)[C@@H]1O [AFEGOSTAT] | < 50% | < 50% | < 50% | – | < 50% | – | – | – | – | – | < 50% | – | < 50% | 0.12 µM | 653 µM | 0.3 µM | 531 µM | 0.98 µM | – | IC50 [13]: 290 µM; IC50 (Beta-galactosidase): 3.6 µM
3 | OCC1(O)CNC[C@H]1O (single isomer, unassigned) | – | – | – | – | – | – | – | – | – | – | – | – | – | – | – | – | – | – | – | Ki [17]: 4 µM; Ki [18]: 6 µM
4 | OC[C@@H]1CNC[C@H](O)[C@@H]1O | < 50% | < 50% | < 50% | 450 µM | < 50% | < 50% | < 50% | < 50% | – | < 50% | < 50% | < 50% | – | 90 µM | – | 607 µM | – | 983 µM | – | inhibition [2]: < 50%
5 | OC[C@H]1CNC[C@@H](O)[C@H]1O | < 50% | < 50% | < 50% | 144 µM | < 50% | < 50% | < 50% | < 50% | – | – | < 50% | – | – | 0.51 µM | – | 4.5 µM | – | 3.2 µM | – | IC50 (Beta-galactosidase): 21 µM
6 | OC[C@H]1NC[C@H](O)[C@@H](O)[C@@H]1O [DUVOGLUSTAT] | < 50% | < 50% | < 50% | 880 µM | – | – | – | – | – | – | – | < 50% | – | – | 0.65 µM | 327 µM | – | 80 µM | 0.03 µM | –

Now from value to compound, other results behind:

Row | inhibition (Canavalia ensiformis) | inhibition (Helix pomatia) | inhibition (Penicillium decumbens) | IC50 [3] | inhibition (Oryza sativa) | inhibition (Rattus norvegicus [4]) | inhibition [5] | inhibition [6] | inhibition (Prunus dulcis) | inhibition [7] | inhibition [8] | inhibition [10] | inhibition (Coffea) | IC50 [11] | IC50 [12] | IC50 [14] | IC50 [15] | IC50 [16] | IC50 [19] | SMILES | other results
7 | < 50% | < 50% | < 50% | – | – | – | – | – | < 50% | – | < 50% | – | < 50% | – | 113 µM | – | 34 µM | – | 320 µM | OC[C@H]1NCC[C@@H](O)[C@@H]1O [FAGOMINE] | inhibition (Rattus norvegicus [1]): < 50%; IC50 [13]: 37 µM; inhibition [9]: < 50%
8 | < 50% | < 50% | < 50% | – | – | – | < 50% | – | < 50% | < 50% | – | < 50% | < 50% | 122 µM | 357 µM | 809 µM | 225 µM | – | 188 µM | OC[C@@H]1NCC[C@@H](O)[C@H]1O | IC50 [20]: 260 µM
